How the values were obtained:
[1] = target: T1, Alpha-2B adrenergic receptor (Homo sapiens) (UniProt P18089); experiment: Intrinsic activity at human alpha2B adrenoceptor expressed in CHO cells assessed as extracellular acidification by cytosensor microphysiometry relative to noradrenaline; format: cell-based
T1 sequence (whole entry): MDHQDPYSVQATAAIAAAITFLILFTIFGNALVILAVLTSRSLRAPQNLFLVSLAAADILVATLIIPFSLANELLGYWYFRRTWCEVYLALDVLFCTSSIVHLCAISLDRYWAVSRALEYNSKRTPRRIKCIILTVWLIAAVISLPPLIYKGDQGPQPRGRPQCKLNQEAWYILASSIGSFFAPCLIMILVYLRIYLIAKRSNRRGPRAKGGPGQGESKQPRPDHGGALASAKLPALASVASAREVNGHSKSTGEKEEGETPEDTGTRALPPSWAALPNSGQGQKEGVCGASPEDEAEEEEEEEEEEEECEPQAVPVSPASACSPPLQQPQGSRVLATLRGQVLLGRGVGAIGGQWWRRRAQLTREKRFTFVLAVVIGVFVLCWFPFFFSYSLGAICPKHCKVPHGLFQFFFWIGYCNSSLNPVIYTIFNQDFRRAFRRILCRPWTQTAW
Procedure, shortened: (§1)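 Cytosensor microphysiometry on the same CHO cell lines expressing individual human α2-AR subtypes. pEC50, pKb and intrinsic activity were derived, with ia expressed as a fraction of full agonist (-)-noradrenaline (taken as 1). ia <0.3 was scored not active. Values are mean ± SEM of three to six separate experiments.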

[2] = target: T2, Alpha-2C adrenergic receptor (Homo sapiens) (UniProt P18825); experiment: Intrinsic activity at human Alpha-2C adrenoceptor expressed in CHO cells assessed as extracellular acidification by cytosensor microphysiometry relative to noradrenaline; format: cell-based; procedure, shortened: as §1
T2 sequence (whole entry): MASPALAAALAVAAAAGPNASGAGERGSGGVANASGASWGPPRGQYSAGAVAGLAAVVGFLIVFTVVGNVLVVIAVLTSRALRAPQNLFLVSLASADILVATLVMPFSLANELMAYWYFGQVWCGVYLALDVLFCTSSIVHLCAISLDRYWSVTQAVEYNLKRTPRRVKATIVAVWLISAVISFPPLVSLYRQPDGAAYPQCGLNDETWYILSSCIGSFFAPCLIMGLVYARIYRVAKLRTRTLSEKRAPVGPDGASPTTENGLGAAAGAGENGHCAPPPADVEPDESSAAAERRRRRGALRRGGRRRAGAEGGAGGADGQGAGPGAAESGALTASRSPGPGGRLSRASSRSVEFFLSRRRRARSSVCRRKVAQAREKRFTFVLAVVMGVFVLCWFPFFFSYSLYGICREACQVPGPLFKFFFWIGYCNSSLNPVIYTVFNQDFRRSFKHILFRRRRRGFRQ

[3] = target: T3, Alpha-2A adrenergic receptor (Homo sapiens) (UniProt P08913); experiment: Antagonist activity at human alpha2A adrenoceptor expressed in CHO cells assessed as extracellular acidification by cytosensor microphysiometry; format: functional, cell-based; procedure, shortened: as §1
T3 sequence (whole entry): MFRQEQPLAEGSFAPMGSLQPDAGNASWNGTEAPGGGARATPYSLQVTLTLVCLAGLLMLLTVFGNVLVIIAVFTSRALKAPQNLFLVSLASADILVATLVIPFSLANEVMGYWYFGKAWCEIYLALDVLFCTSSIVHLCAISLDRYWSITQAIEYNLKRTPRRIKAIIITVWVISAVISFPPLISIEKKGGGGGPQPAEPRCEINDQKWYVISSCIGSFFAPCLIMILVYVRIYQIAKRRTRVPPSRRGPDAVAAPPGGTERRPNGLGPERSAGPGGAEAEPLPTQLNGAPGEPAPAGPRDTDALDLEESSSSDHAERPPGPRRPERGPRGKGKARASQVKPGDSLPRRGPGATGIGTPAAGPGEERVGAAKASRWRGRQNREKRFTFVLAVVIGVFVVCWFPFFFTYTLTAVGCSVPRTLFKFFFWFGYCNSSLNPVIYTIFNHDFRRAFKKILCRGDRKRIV

[4] = target: T4, Alpha-2C adrenergic receptor (Homo sapiens, UniProt P18825); experiment: Displacement of [3H]RX821002 from human Alpha-2C adrenoceptor expressed in CHO cell membrane after 30 mins by liquid scintillation counting; format: cell membranes
T4 sequence (P18825 whole entry): T2 sequence (whole entry)
Procedure, shortened: (§2)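 Competition binding against [3H]RX 821002 on membrane preparations from CHO cells, each line expressing one human α2-AR subtype (α2A, α2B or α2C); affinities reported as pKi.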

[5] = target: T5, Alpha-2B adrenergic receptor (Homo sapiens, UniProt P18089); experiment: Agonist activity at human alpha2B adrenoceptor expressed in CHO cells assessed as extracellular acidification by cytosensor microphysiometry; format: functional, cell-based; procedure, shortened: as §1
T5 sequence (P18089 whole entry): T1 sequence (whole entry)

[6] = target: T5, Alpha-2B adrenergic receptor; experiment: Displacement of [3H]RX821002 from human alpha2B adrenoceptor expressed in CHO cell membrane after 30 mins by liquid scintillation counting; format: cell membranes; procedure, shortened: as §2
[7] = target: T4, Alpha-2C adrenergic receptor; experiment: Agonist activity at human Alpha-2C adrenoceptor expressed in CHO cells assessed as extracellular acidification by cytosensor microphysiometry; format: functional, cell-based; procedure, shortened: as §1
[8] = target: T6, Alpha-2A adrenergic receptor (Homo sapiens, UniProt P08913); experiment: Displacement of [3H]RX821002 from human alpha2A adrenoceptor expressed in CHO cell membrane after 30 mins by liquid scintillation counting; format: cell membranes; procedure, shortened: as §2
T6 sequence (P08913 whole entry): T3 sequence (whole entry)

SMILES | Intrinsic activity [1] | Intrinsic activity [2] | pKb [3] | Ki [4] [nM] | EC50 [5] [nM] | Ki [6] [nM] | EC50 [7] [nM] | Ki [8] [nM]
NC[C@H](O)c1ccc(O)c(O)c1 | 1 | 1 | – | – | – | – | – | –
c1ccc(C2CC2)c(OCC2=NCCN2)c1 [CIRAZOLINE] | 1 | 0.8 | 6.4 | 550 | 1000 | 525 | 398 | 58.9

— ChEMBL document CHEMBL1156735, “Might adrenergic alpha2C-agonists/alpha2A-antagonists become novel therapeutic tools for pain treatment with morphine?” (J Med Chem, 2009)
